The text below walks through data of paper PMC3445631 (Bioorganic & medicinal chemistry letters, 2012).

In one experiment the target is mCB2 receptor (Mus musculus, UniProt P47936). As to the kind of experiment: Photolabeling of mCB2. It is filed as binding. The note with it: HEK293 cell membranes expressing mCB2, photoactivated. In a few lines:
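Compound-free membranes were run in parallel as control. Incubated 30 min at 37°C, then UV-irradiated at 365 nm for 1 h on ice. Washed with 1% BSA TME, then plain TME. Followed by [3H]CP-55940 saturation binding.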

The target in a further experiment is hCB2 (Homo sapiens, UniProt P34972). As to the kind of experiment: Photolabeling of hCB2. It is filed as binding.
Sequence of hCB2 (P34972 whole entry): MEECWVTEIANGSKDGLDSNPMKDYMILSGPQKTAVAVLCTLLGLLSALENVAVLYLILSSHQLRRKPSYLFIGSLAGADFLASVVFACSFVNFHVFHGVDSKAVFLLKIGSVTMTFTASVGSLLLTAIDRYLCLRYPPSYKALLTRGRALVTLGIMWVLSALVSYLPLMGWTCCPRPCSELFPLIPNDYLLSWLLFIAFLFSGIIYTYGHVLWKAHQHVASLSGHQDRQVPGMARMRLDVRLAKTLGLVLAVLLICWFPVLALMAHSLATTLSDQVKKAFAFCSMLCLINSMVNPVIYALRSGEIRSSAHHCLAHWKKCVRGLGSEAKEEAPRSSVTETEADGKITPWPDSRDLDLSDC

Sequence of mCB2 receptor (P47936 whole entry): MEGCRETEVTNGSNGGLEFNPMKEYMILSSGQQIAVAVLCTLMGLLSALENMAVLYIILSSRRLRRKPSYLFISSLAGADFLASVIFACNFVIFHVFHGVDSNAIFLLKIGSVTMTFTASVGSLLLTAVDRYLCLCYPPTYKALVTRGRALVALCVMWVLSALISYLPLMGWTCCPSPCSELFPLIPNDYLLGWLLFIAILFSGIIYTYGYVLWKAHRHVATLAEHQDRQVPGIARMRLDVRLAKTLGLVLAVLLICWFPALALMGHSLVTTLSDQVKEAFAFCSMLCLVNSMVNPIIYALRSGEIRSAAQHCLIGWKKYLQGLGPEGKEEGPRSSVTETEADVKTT

With `CC1(C)Oc2cc(C(=O)c3c[nH]c4ccccc34)cc(O)c2[C@@H]2C[C@H](O)CC[C@H]21` [Compound 50], on mCB2 receptor, the “ability to photolabel the mCB2 receptor” value is given as “failed to label mCB2”.
As for `CC1(C)Oc2cc(C(=O)c3cccc(C(F)(F)F)c3)cc(O)c2[C@@H]2C[C@H](O)CC[C@H]21` [Compound 49], the “ability to photolabel the mCB2 receptor” value on mCB2 receptor was “also labeled, however, less effectively”. The “extent of labeling of hCB2” value at hCB2 was found to be 30%.
